The values below come from ChEMBL document CHEMBL3244061, “Angiotensin II analogues. 12. Role of the aromatic ring of position 8 phenylalanine in pressor activity” (J Med Chem, 1979).

Peptide text beside a SMILES is read from it.

The species entered for data set [1] is Rattus norvegicus. The data set can be described thus: Induction of pressor activity in nephrectomized, pentolinium-treated rat model relative to angiotensin 2. The settings on record: in vivo. It counts as organism-based. Put shortly:
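Pressor activity was measured in male rats that were nephrectomized, treated with pentolinium and anesthetized with pentobarbital. Peptides were dissolved in normal saline containing 0.1% polyvinylpyrrolidone and kept in siliconized glass. Molarities of all solutions, including the angiotensin II standard, were set from peptide content determined by amino acid analysis of hydrolysates. Activity was expressed relative to angiotensin II.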

Data set [2] is filed under the species Rattus norvegicus. The data set is described as follows: Inhibition of 70 pmol angiotensin-2-induced pressor activity in rat at 1400 pmol/min co-infused with angiotensin-2 measured after 30 mins. It counts as functional. An outline of the steps:
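Antagonist and angiotensin II were coinjected at a 20:1 ratio (1400 pmol/70 pmol per minute) for 30 min. The percent reduction of the angiotensin II pressor effect was recorded. Recovery to one-half of the pretreatment level was followed after the infusion stopped.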

The species entered for data set [3] is Rattus norvegicus. The data set is described as follows: Inhibition of 3 to 12 pmol angiotensin-2-induced pressor activity in rat at 400 pmol measured after 30 mins. It counts as functional. Put shortly:
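A single 400 pmol injection of antagonist was given. Pressor responses to single angiotensin II doses of 3, 6 and 12 pmol were then tracked. Duration (T1/2) was taken as the time for the responses to return to one-half of the pretreatment level.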

For data set [4], the species on record is Rattus norvegicus. The data set can be described thus: Inhibition of angiotensin-2-induced pressor activity in rat assessed as duration of action. It counts as functional, organism-based. Put shortly: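 Antagonist was given to rats as a single 4000 pmol dose. Pressor responses to 20 pmol angiotensin II were then followed. Duration of action (T1/2) was taken as the time for the angiotensin II response to recover to one-half of its pretreatment level.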

`CC[C@H](C)[C@H](NC(=O)[C@H](Cc1ccc(O)cc1)NC(=O)[C@@H](NC(=O)[C@@H](C)N)C(C)C)C(=O)N[C@@H](Cc1cnc[nH]1)C(=O)N1CCC[C@H]1C(=O)N[C@@H](CC(C)C)C(=O)O`: the Activity in data set [1] is given as 1.4%.
Still for that read-out and setting: the value for `CC[C@H](C)[C@H](NC(=O)[C@H](Cc1ccc(O)cc1)NC(=O)[C@@H](NC(=O)[C@H](CCCNC(=N)N)NC(=O)[C@@H](N)CC(=O)O)C(C)C)C(=O)N[C@@H](Cc1c[nH]cn1)C(=O)N1CCC[C@H]1C(=O)N[C@@H](CC1CCCCC1)C(=O)O` was 20%.
Same read-out and setting: as for `CC[C@H](C)[C@H](NC(=O)[C@H](Cc1ccc(O)cc1)NC(=O)[C@@H](NC(=O)[C@H](CCCNC(=N)N)NC(=O)[C@@H](N)CC(=O)O)C(C)C)C(=O)N[C@@H](Cc1c[nH]cn1)C(=O)N1CCC[C@H]1C(=O)N[C@@H](Cc1ccc(F)cc1)C(=O)O`, the figure is 100%; as for `CC[C@H](C)[C@H](NC(=O)[C@H](Cc1ccc(O)cc1)NC(=O)[C@@H](NC(=O)[C@H](CCCNC(=N)N)NC(=O)[C@@H](N)CC(=O)O)C(C)C)C(=O)N[C@@H](Cc1c[nH]cn1)C(=O)N1CCC[C@H]1C(=O)N[C@@H](Cc1ccc(OC)cc1)C(=O)O`, 33%.
The same measure, in the same setting: the value for `CCCC[C@H](NC(=O)[C@@H]1CCCN1C(=O)[C@H](Cc1c[nH]cn1)NC(=O)[C@@H](NC(=O)[C@H](Cc1ccc(O)cc1)NC(=O)[C@@H](NC(=O)[C@H](CCCNC(=N)N)NC(=O)[C@@H](N)CC(=O)O)C(C)C)[C@@H](C)CC)C(=O)O` was 7.3%.
For `CC[C@H](C)[C@H](NC(=O)[C@H](Cc1ccc(O)cc1)NC(=O)[C@@H](NC(=O)[C@H](CCCN=C(N)N)NC(=O)[C@@H](N)CC(=O)O)C(C)C)C(=O)N[C@@H](Cc1c[nH]cn1)C(=O)N1CCC[C@H]1C(=O)N[C@@H](Cc1ccc(Br)cc1)C(=O)O`, the Activity in data set [1] is reported as 50%.
In the case of `CCCCC[C@H](NC(=O)[C@@H]1CCCN1C(=O)[C@H](Cc1cnc[nH]1)NC(=O)[C@@H](NC(=O)[C@H](Cc1ccc(O)cc1)NC(=O)[C@@H](NC(=O)[C@H](CCCNC(=N)N)NC(=O)[C@@H](N)CC(N)=O)C(C)C)[C@@H](C)CC)C(=O)O` (HELM PEPTIDE1{N.R.V.Y.I.H.P.[CCCCC[C@H](N[*:1])C(=O)O]}$$$$V2.0), the Activity in data set [1] amounted to 11.5%.
Turning to `CC[C@H](C)[C@H](NC(=O)[C@H](Cc1ccc(O)cc1)NC(=O)[C@@H](NC(=O)[C@H](CCCNC(=N)N)NC(=O)[C@@H](N)CC(N)=O)C(C)C)C(=O)N[C@@H](Cc1cnc[nH]1)C(=O)N1CCC[C@H]1C(=O)N[C@@H](Cc1ccc(N)cc1)C(=O)O` (HELM PEPTIDE1{N.R.V.Y.I.H.P.[Nc1ccc(C[C@H](N[*:1])C(=O)O)cc1]}$$$$V2.0), the Activity in data set [1] came to 52.5%.
In data set [1], `CCCC[C@H](NC(=O)[C@@H]1CCCN1C(=O)[C@H](Cc1cnc[nH]1)NC(=O)[C@@H](NC(=O)[C@H](Cc1ccc(O)cc1)NC(=O)[C@@H](NC(=O)[C@H](CCCNC(=N)N)NC(=O)[C@@H](N)CC(N)=O)C(C)C)[C@@H](C)CC)C(=O)O` (HELM PEPTIDE1{N.R.V.Y.I.H.P.[Nle]}$$$$V2.0) showed an Activity of 7.3%.
With `CC[C@H](C)[C@H](NC(=O)[C@H](Cc1ccc(O)cc1)NC(=O)[C@@H](NC(=O)[C@H](CCCNC(=N)N)NC(=O)[C@@H](N)CC(N)=O)C(C)C)C(=O)N[C@@H](Cc1cnc[nH]1)C(=O)N1CCC[C@H]1C(=O)NC1(C(=O)O)Cc2ccccc2C1` (HELM PEPTIDE1{N.R.V.Y.I.H.P.[O=C(O)C1(N[*:1])Cc2ccccc2C1]}$$$$V2.0), in data set [1], the Activity stood at 0.1%.
The same measure, in the same setting: the value for `CC[C@H](C)[C@H](NC(=O)[C@H](Cc1ccc(O)cc1)NC(=O)[C@@H](NC(=O)[C@H](CCCNC(=N)N)NC(=O)[C@@H](N)CC(N)=O)C(C)C)C(=O)N[C@@H](Cc1cnc[nH]1)C(=O)N1CCC[C@H]1C(=O)N[C@@H](Cc1ccc([N+](=O)[O-])cc1)C(=O)O` (HELM PEPTIDE1{N.R.V.Y.I.H.P.[O=C(O)[C@H](Cc1ccc([N+](=O)[O-])cc1)N[*:1]]}$$$$V2.0) was 15%; that for `CC[C@H](C)[C@H](NC(=O)[C@H](Cc1ccc(O)c(Cc2ccccc2)c1)NC(=O)[C@@H](NC(=O)[C@H](CCCNC(=N)N)NC(=O)[C@@H](N)CC(N)=O)C(C)C)C(=O)N[C@@H](Cc1cnc[nH]1)C(=O)N1CCC[C@H]1C(=O)N[C@@H](Cc1ccc([N+](=O)[O-])cc1)C(=O)O` (HELM PEPTIDE1{N.R.V.[O=C([C@H](Cc1ccc(O)c(Cc2ccccc2)c1)N[*:1])[*:2]].I.H.P.[O=C(O)[C@H](Cc1ccc([N+](=O)[O-])cc1)N[*:1]]}$$$$V2.0) was 0.16%.
For `CC[C@H](C)[C@H](NC(=O)[C@H](Cc1ccc(O)cc1)NC(=O)[C@@H](NC(=O)[C@H](CCCNC(=N)N)NC(=O)CNC)C(C)C)C(=O)N[C@@H](Cc1cnc[nH]1)C(=O)N1CCC[C@H]1C(=O)N[C@@H](CC(C)C)C(=O)O` (HELM PEPTIDE1{[Sar].R.V.Y.I.H.P.L}$$$$V2.0), the “inhibition (INH)” value in data set [2] came to 67%; in data set [3], 50%. Moreover, in data set [1], the Activity came out at 2.5%. For the same molecule, in data set [4], the T1/2 was determined as 45 min.
On to H-DRVYIHPV-OH, for which the Activity in data set [1] turned out to be 0.5%.
On the same count and under the same terms, the value for H-DRVYIHPY-OH was 83%; that for H-NRVYIHPL-OH was 1.2%; that for H-NRVYVHPF-OH [ANGIOTENSIN AMIDE] was 100%.
